Measured values taken from ChEMBL document CHEMBL1134049, “Antimitotic and cell growth inhibitory properties of combretastatin A-4-like ethers” (Bioorg Med Chem Lett, 2001).

How the values were obtained:
K562 [1] = assay: Concentration required for 50% inhibition of K562 human chronic myelogenous leukemia cell growth in MTT assay; type: functional, cell-based
How it was run: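 K562 cells grown at 37 °C with compound for 5 days; growth read by MTT assay; IC50 taken as concentration giving 50% decrease in cell growth.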

P388 = assay: Concentration required for 50% inhibition of P388 murine leukemia cell growth in MTT assay; type: functional, cell-based; details: Mus musculus
K562 [2] = assay: Effect upon S phase of cell cycle relative to untreated control; type: functional, Homo sapiens; design: unit not given here
Tubulin [3] = target: T1, Tubulin (Sus scrofa, UniProt P02554+P02550); assay: Effect on tubulin binding and the concentration required to cause 50% decrease in tubulin assembly at 350 nm.; type: protein assay
How it was run: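 Tubulin assembly followed by increase in turbidity at 350 nm; IC50 is the concentration causing 50% decrease in assembly.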

K562 [4] = assay: Effect upon G2 M phase of cell cycle relative to untreated control; type: functional, Homo sapiens; design: unit not given here
Tubulin [5] = target: T1, Tubulin; assay: Concentration required to cause 50% decrease in the binding of [3H]colchicine from purified porcine tubulin.; type: protein assay
K562 [6] = assay: Effect upon G0-G1 phase of cell cycle relative to untreated control; type: functional, Homo sapiens; design: unit not given here
L1210 = assay: Concentration required for 50% inhibition of L1210 murine leukemia cell growth in MTT assay; type: functional, cell-based; details: Mus musculus

Question: How did the IC50 (K562 [1]) turn out when `COc1ccc(Oc2ccc(C)c(C)c2)cc1` was run?
Answer: The IC50 was 24000 nM.

Question: How did the IC50 (P388) turn out when `COc1ccc([C@H](O)[C@@H](O)c2cc(OC)c(OC)c(OC)c2)cc1O` was run?
Answer: Its IC50 is 2000 nM.

Question: `COc1ccc(COc2cc(OC)c(OC)c(OC)c2)cc1OCC(O)CO` (centres undefined) was tested. Which IC50 (K562 [1]) did it give?
Answer: Its IC50 is 90000 nM.

Question: How did the IC50 (P388) turn out when `COc1ccc([C@@H](O)[C@H](O)c2cc(OC)c(OC)c(OC)c2)cc1O` was run?
Answer: Its IC50 is 19000 nM.

Question: For `COc1ccc(COc2cc(OC)c(OC)c(OC)c2)cc1OCC=O`, which IC50 (K562 [1]) is on record?
Answer: Its IC50 is 2500 nM.

Question: With `COc1ccc(CCc2cc(OC)c(OC)c(OC)c2)cc1O` as the molecule, how does the IC50 (P388) read?
Answer: The IC50 was 110 nM.

Question: How did the IC50 (K562 [1]) turn out when `COc1ccc(Oc2cc(OC)c(OC)c(OC)c2)cc1` was run?
Answer: The IC50 was 380 nM.

Question: Which IC50 (K562 [1]) does the source give for `COc1ccc(OCc2cc(OC)c(OC)c(OC)c2)cc1CO` here?
Answer: Its IC50 is 60000 nM.

Question: `COc1ccc(OCc2cc(OC)c(OC)c(OC)c2)cc1O` was tested. Which Activity (K562 [2]) did it give?
Answer: Its Activity is 17.9.

Question: What about the IC50 (Tubulin [3]) of the same molecule?
Answer: The IC50 was 22500 nM.

Question: And the Activity (K562 [4])?
Answer: Its Activity is 78.3.

Question: What about the IC50 (Tubulin [5]) of the same molecule?
Answer: The IC50 was 226000 nM.

Question: And the IC50 (K562 [1])?
Answer: Its IC50 is 120 nM.

Question: And the Activity (K562 [6])?
Answer: The Activity was 3.8.

Question: How did the Activity (K562 [2]) turn out when `COc1ccc(COc2cc(OC)c(OC)c(OC)c2)cc1O` was run?
Answer: The Activity was 14.

Question: What about the IC50 (Tubulin [3]) of the same molecule?
Answer: Its IC50 is 6600 nM.

Question: And the Activity (K562 [4])?
Answer: Its Activity is 82.5.

Question: And the IC50 (Tubulin [5])?
Answer: Its IC50 is 36000 nM.

Question: What about the IC50 (K562 [1]) of the same molecule?
Answer: Its IC50 is 20 nM.

Question: What about the Activity (K562 [6]) of the same molecule?
Answer: Its Activity is 3.5.

Question: `COc1ccc(OCc2cc(OC)c(OC)c(OC)c2)cc1C=O` was tested. Which Activity (K562 [2]) did it give?
Answer: The Activity was 33.1.

Question: And the IC50 (Tubulin [3])?
Answer: Its IC50 is 600 nM.

Question: And the Activity (K562 [4])?
Answer: Its Activity is 57.8.

Question: What about the IC50 (Tubulin [5]) of the same molecule?
Answer: The IC50 was 4000 nM.

Question: What about the IC50 (K562 [1]) of the same molecule?
Answer: The IC50 was 170 nM.

Question: What about the Activity (K562 [6]) of the same molecule?
Answer: The Activity was 9.1.

Question: How did the IC50 (P388) turn out when `COc1ccc(/C=C\c2cc(OC)c(OC)c(OC)c2)cc1O` [COMBRETASTATIN A4] was run?
Answer: Its IC50 is 160 nM.

Question: With `COc1ccc(Nc2cc(OC)c(OC)c(OC)c2)cc1` as the molecule, how does the IC50 (K562 [1]) read?
Answer: The IC50 was 3000 nM.

Question: How did the IC50 (K562 [1]) turn out when `COc1ccc(C#Cc2cc(OC)c(OC)c(OC)c2)cc1O` was run?
Answer: Its IC50 is 21000 nM.

Question: With `COc1ccc(-c2cc(OC)c(OC)c(OC)c2)cc1O` as the molecule, how does the IC50 (L1210) read?
Answer: Its IC50 is greater than 50000 nM.

Question: Which IC50 (P388) does the source give for `COc1ccc(C(O)Cc2cc(OC)c(OC)c(OC)c2)cc1O` (centres undefined) here?
Answer: The IC50 was 33000 nM.

Question: How did the IC50 (K562 [1]) turn out when `COc1ccc(Nc2cc(OC)c(OC)c(OC)c2)cc1OCc1ccccc1` was run?
Answer: Its IC50 is 15000 nM.

Question: Which IC50 (P388) does the source give for `COc1ccc(/C=C/c2cc(OC)c(OC)c(OC)c2)cc1O` [E-COMBRETASTATIN A-4] here?
Answer: The IC50 was 2.6 nM.

Question: With `C=CCOc1cc(COc2cc(OC)c(OC)c(OC)c2)ccc1OC` as the molecule, how does the IC50 (K562 [1]) read?
Answer: The IC50 was 30000 nM.

Question: With `COc1ccc(Nc2cc(OC)c(OC)c(OC)c2)cc1O` as the molecule, how does the Activity (K562 [2]) read?
Answer: Its Activity is 9.4.

Question: And the IC50 (Tubulin [3])?
Answer: The IC50 was greater than 100000 nM.

Question: What about the Activity (K562 [4]) of the same molecule?
Answer: The Activity was 87.2.

Question: What about the IC50 (Tubulin [5]) of the same molecule?
Answer: The IC50 was 298000 nM.

Question: What about the IC50 (K562 [1]) of the same molecule?
Answer: Its IC50 is 2600 nM.

Question: And the Activity (K562 [6])?
Answer: Its Activity is 3.4.

Question: With `COc1ccc(Oc2cc(OC)c(OC)c(OC)c2)cc1OCc1ccccc1` as the molecule, how does the IC50 (K562 [1]) read?
Answer: The IC50 was 51000 nM.

Question: `COc1ccc(CC(O)c2cc(OC)c(OC)c(OC)c2)cc1O` (centres undefined) was tested. Which IC50 (P388) did it give?
Answer: The IC50 was 33 nM.

Question: For `COc1ccc(C(=O)c2cc(OC)c(OC)c(OC)c2)cc1O` [PHENSTATIN], which IC50 (P388) is on record?
Answer: Its IC50 is 10 nM.

Question: Which Activity (K562 [2]) does the source give for `COc1ccc(Oc2cc(OC)c(OC)c(OC)c2)cc1O` here?
Answer: Its Activity is 22.3.

Question: What about the IC50 (Tubulin [3]) of the same molecule?
Answer: Its IC50 is 16300 nM.

Question: And the Activity (K562 [4])?
Answer: The Activity was 73.4.

Question: And the IC50 (Tubulin [5])?
Answer: The IC50 was 36000 nM.

Question: What about the IC50 (K562 [1]) of the same molecule?
Answer: Its IC50 is 50 nM.

Question: What about the Activity (K562 [6]) of the same molecule?
Answer: Its Activity is 4.3.
